pIC50: −log10 of the molar value.
Experiments:
[1] = tested on: EKVX; assay: Antiproliferative activity against taxane-resistant human EKVX cells after 72 hrs by CellTiter 96 aqueous nonradioactive cell proliferation assay; assay type: functional, cell-based
[2] = Toxicity in Crl:NU(NCr)-Foxn1 nu mouse xenografted with human Calu6 cells assessed as maximum body weight loss at 60 mg/kg, ip qd administered for 3 consecutive days followed by 2 days of rest for 4 cycles measured after 2 days post dose relative to control; assay type: organism-based; conditions: in vivo, 48 h
How it was run: (§1)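 Female athymic nude mice bearing subcutaneous xenografts, started from cultured cells (NCI-H460, Calu-6, NCI-H69, LOX-IMVI) or from serially passaged tumour fragments (NCI-H522). Mice were grouped into vehicle and treatment arms at tumour volumes of about 75-200 mm3. Dosing was ip at 5-10 mL/kg in 22% ethanol, 38% PEG400, 40% 20 mM Na citrate pH 5.0. Caliper volumes were taken as (length × width2)/2. Treated and control delta weights were median tumour weight minus staging-day median.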

[3] = tested on: OVCAR-4; assay: Potency index, ratio of paclitaxel IC50 to compound IC50 for taxane-resistant human OVCAR4 cells after 72 hrs by CellTiter 96 aqueous nonradioactive cell proliferation assay; assay type: functional
[4] = Toxicity in Crl:NU(NCr)-Foxn1 nu mouse xenografted with human LOX-IMVI cells assessed as maximum body weight loss at 30 mg/kg, ip qd administered for 7 consecutive days measured after 6 days post dose relative to control; assay type: organism-based; conditions: in vivo, 144 h; how it was run: as §1
[5] = Drug uptake in tumor of human NCI-H460 cells xenografted in Crl:NU(NCr)-Foxn1 nu mouse at 40 mg/kg, ip measured at 3 hrs post injection by LC-MS analysis; assay type: ADME, organism-based, Neoplasm; conditions: in vivo
How it was run: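 Male Nu/Nu mice, some bearing NCI-H460 or LOX-IMVI xenografts, given a single ip dose at 3 mL/kg. Organic vehicle components were dissolved first, with the aqueous part added gradually. Mice were euthanized at 1 h or 3 h. Cardiac blood was taken into NaEDTA/NaF plasma separator tubes. Quantification used loratadine internal standard against a spiked blank-plasma curve. Tumours were run as duplicate ~200 mg samples homogenized in 3% SDS and extracted twice with ethyl acetate, assuming 1 g tissue = 1 mL.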

[6] = tested on: EKVX; assay: Potency index, ratio of paclitaxel IC50 to compound IC50 for taxane-resistant human EKVX cells after 72 hrs by CellTiter 96 aqueous nonradioactive cell proliferation assay; assay type: functional
[7] = Toxicity in Crl:NU(NCr)-Foxn1 nu mouse xenografted with human LOX-IMVI cells assessed as mortality at 30 mg/kg, ip qd administered for 7 consecutive days; assay type: organism-based; conditions: in vivo
How it was run: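 Female athymic nude mice bearing subcutaneous xenografts started from cultured human tumor cells. Mice were split into vehicle and treatment groups once tumors reached about 75-200 mm3. Dosing was ip at 5-10 mL/kg in 22% ethanol, 38% PEG400, 40% 20 mM Na citrate pH 5.0. Deaths per group were recorded alongside maximum mean bodyweight loss.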

[8] = tested on: NCI-H522; assay: Antitumor activity against human NCI-H522 cells xenografted in Crl:NU(NCr)-Foxn1 nu mouse assessed as tumor growth inhibition at 60 mg/kg, ip qd administered for 3 consecutive days followed by 2 days of rest for 3 cycles relative to control; assay type: functional; conditions: 48 h, read-out: TGI; how it was run: as §1

C=CC[C@H]1C[C@]2([C@H](C)Cc3cc(O)c(OC)cc3F)OCOC2=CC1=O
pIC50 [1]: 8.15
Activity [2]: 2%
Ratio IC50 [3]: >75
Activity [4]: 9%
Drug uptake [5]: Active
Ratio IC50 [6]: 21
Activity [7]: Non-Toxic
inhibition in vivo at 60 mg/kg [8]: 82%

— ChEMBL document CHEMBL4325827, “Bifidenone: Structure-Activity Relationship and Advanced Preclinical Candidate” (J Med Chem, 2018)
